# From PubChem BioAssay
# NadD inh: inhibitors of Staphylococcus aureus NadD; purified NadD enzyme, colorimetric absorbance read-out; inhibition, % at 20 µM; hit rate 0.78% among 360,000; in the data active means inhibition above about 26%
# rCAG binder-1: molecules binding r(CAG) RNA repeats | r(CAG) RNA repeat, TO-PRO-1 dye displacement fluorescence | hit rate 1.3% among 370,000 | inhibition, % at 3 µM;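 active means inhibition above the plate cutoff, the mean of all test compounds on that plate plus 3 SD, cut at about 35% in these data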;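 further: 0% = DMSO alone and 100% = 100 µM mitoxantrone as full dye displacement; higher means more dye released from RNA so lower well fluorescence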
# ARFGAP1 inhibitor: inhibitors of rat ARFGAP1; Q62848; Arfgap1-stimulated ARF1 GTP hydrolysis, GDP FP detection; inhibition, % at 16.5 µM; hit rate 0.26% among 360,000; AID 651572;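 active means inhibition above a per-plate limit, mean inhibition of low control wells plus 3 SD, cut at about 25% in these data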;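 further: 0% = DMSO wells with enzyme and 100% = wells lacking Arfgap1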
# Target sequence (Q62848 1-136 limits assumed): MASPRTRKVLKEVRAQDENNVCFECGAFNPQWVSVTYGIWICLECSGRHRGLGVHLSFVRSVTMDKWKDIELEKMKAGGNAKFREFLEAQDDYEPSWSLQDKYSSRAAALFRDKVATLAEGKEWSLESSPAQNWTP
#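 Assay system: Rat Arfgap1 GAP domain (His6, aa 1-136), purified enzyme | Buffer or medium: HEPES 25 mM pH 7.5, NaCl 150 mM, MgCl2, DTT | Schedule: GTP hydrolysis reaction 2 h at 25 °C | Signal: FP of antibody-bound GDP Alexa 633 tracer, ex 620/em 688 nm | Measure: Percent inhibition of Arfgap1-stimulated GTP hydrolysis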
# ASAP1 GAP inh: ASAP1 ArfGAP inhibition | Q9ULH1 | ASAP1-stimulated ARF1 GTP hydrolysis, GDP FP detection | inhibition, % at 16.5 µM | hit rate 0.19% among 360,000; in the data active means inhibition above about 25%;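 further: 0% = vehicle with enzyme and substrate and 100% = no enzyme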
# Target sequence (Q9ULH1 325-724 limits assumed): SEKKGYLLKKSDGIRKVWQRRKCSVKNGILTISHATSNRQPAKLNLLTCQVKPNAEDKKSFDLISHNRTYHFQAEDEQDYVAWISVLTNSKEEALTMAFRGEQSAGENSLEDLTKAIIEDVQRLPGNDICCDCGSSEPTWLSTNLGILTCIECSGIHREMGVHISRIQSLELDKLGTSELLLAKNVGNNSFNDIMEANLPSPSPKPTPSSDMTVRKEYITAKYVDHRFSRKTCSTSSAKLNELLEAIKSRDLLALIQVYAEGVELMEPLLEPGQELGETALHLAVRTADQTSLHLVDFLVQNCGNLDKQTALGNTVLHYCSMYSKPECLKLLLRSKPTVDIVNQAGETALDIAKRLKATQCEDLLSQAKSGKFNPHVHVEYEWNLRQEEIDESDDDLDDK
# rCAG binder conf: r(CAG) RNA repeat binding, confirmation; shares compounds with rCAG binder-1; TO-PRO-1 dye displacement fluorescence; inhibition, % at 3 µM; hit rate 70% among 4,300; AID 652065;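 active means inhibition above a per-plate cutoff, the mean inhibition of sample wells plus 3 SD, cut at about 35% in these data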;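 further: loss of TO-PRO-1 fluorescence as compound displaces dye from 1x1 AA loop RNA; 0% = DMSO only wells and 100% = 100 µM mitoxantrone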
# dCAG dye counter: DNA CAG dye complex inhibition counter-screen | shares compounds with rCAG binder-1 | d(CAG) DNA oligo TO-PRO-1 dye displacement, fluorescence | inhibition, % at 3 µM | hit rate 94% among 4,300 | AID 652068;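 active means inhibition above its plate's cutoff, the mean test-well inhibition plus 3 SD, cut at about 4.8% in these data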;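 further: 0% = DNA dye mix with DMSO and 100% = 100 µM mitoxantrone; hits displace the dye from DNA and so lower well fluorescence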
# dCAG dye DR: counter-screen for rCAG binders: inhibitors of DNA CAG TO-PRO-1 complex. shares compounds with rCAG binder-1. AID 686960. DNA CAG/GTC duplex TO-PRO-1 dye displacement fluorescence. IC50, µM. hit rate 20% among 250; in the data active means IC50 below about 10 µM
# dCAG TOPRO ctr: inhibits DNA CAG/GTC TO-PRO-1 complex, rCAG binder counter-screen; shares compounds with rCAG binder-1; d(CAG) DNA duplex TO-PRO-1 dye displacement, fluorescence; IC50, µM; hit rate 80% among 30; AID 720649
# rCAG binder-2: binds r(CAG) RNA repeats in late stage dose response; shares compounds with rCAG binder-1; r(CAG) RNA TO-PRO-1 dye displacement, fluorescence; IC50, µM; hit rate 100% among 30; AID 720651
# * = called active by the depositor; i = inactive; nt = no result given. Rows were chosen to be rich in hits. Some 2.2% of all compounds tested hit in one or more screens of this group. Unless noted, how the calls were made is not given here.
SMILES,NadD inh,rCAG binder-1,ARFGAP1 inhibitor,ASAP1 GAP inh,rCAG binder conf,dCAG dye counter,others
Cc1ccc(F)cc1NC(=O)c1ccc(NS(=O)(=O)c2ccc(Br)s2)cc1,-2,41*,2,-5,38*,11*,
CCC1=NN2C(=N)/C(=C\c3ccc(OCCOc4ccccc4)c(OC)c3)C(=O)N=C2S1,nt,8,4,10,nt,nt,
Cc1noc(NS(=O)(=O)c2ccc(NC(=O)CCN3C(=O)c4ccccc4C3=O)cc2)c1C,1,14,-3,-5,nt,nt,
O=C(NCCc1ccccc1)OCc1cn(Cc2cc(F)ccc2F)nn1,nt,-1,nt,nt,nt,nt,
Cc1cc(/C=N/NC(=O)C(O)(c2ccccc2)c2ccccc2)c(C)n1-c1ccc(C(=O)O)cc1,7,35*,5,6,28,12*,
COc1ccc(OC)c(/C=C2\SC(=S)N(NS(=O)(=O)c3ccc(C)cc3)C2=O)c1,16,84*,-2,-10,87*,52*,
COc1cccc(/C=C2\SC(=S)N(C(C(=O)O)c3ccccc3)C2=O)c1OC (stereo not drawn),-2,63*,-9,2,63*,25*,
CC(c1ccco1)N(C(=O)c1ccccc1NS(=O)(=O)c1cc([N+](=O)[O-])ccc1Cl)c1ccccn1 (stereo not drawn),6,58*,-1,-3,53*,21*,
CCN(CC)S(=O)(=O)c1cc(C(=O)Nc2ccccc2C(=O)O)ccc1OC,2,37*,15,16,29,6.6*,
Fc1cccc(CNC(=S)OC2CCC23CCC(c2ccccc2)CC3)c1 (stereo not drawn),nt,6,nt,nt,nt,nt,
CCOc1ccc(S(=O)(=O)Nc2ccccc2C(=O)N/N=C/c2c(OC)ccc3ccccc23)cc1,23,62*,-5,0,42*,19*,
COc1ccc(NC(=O)/C=C/c2ccc(Br)o2)cn1,8,2,11,-5,nt,nt,
CC(=C\c1ccccc1)/C=C1/SC(=S)N(C(C(=O)O)C(C)C)C1=O (stereo not drawn),4,69*,-14,-12,63*,25*,
Fc1ccc(-c2nc3c(Cl)cc(C(F)(F)F)cn3c2Cc2cccc(Cl)c2)cc1,30,38*,-14,17,5,4.6*,
O=C(NCc1ccco1)c1ccccc1NS(=O)(=O)c1ccc(Cl)s1,2,20,15,-15,nt,nt,
COc1ccc2nc(/C(C#N)=C\c3ccc(C(=O)O)cc3)[nH]c2c1,2,8,18,-7,nt,nt,
O=C(CN1CCCC1c1cccs1)N1CCN(S(=O)(=O)c2cccc(F)c2)CC1 (stereo not drawn),0,5,2,4,nt,nt,
O=C(NC1=N[C@@]2(C=C3CCCCC3n3c(=O)n(-c4ccccc4)c(=O)n32)CN1Cc1ccccc1)c1ccccc1 (stereo partly drawn),nt,42*,nt,nt,38*,15*,
CCn1c(SCc2c(F)cccc2F)nc2sc3c(c2c1=O)CCCC3,nt,4,nt,nt,nt,nt,
CC(=O)c1sc(C(C)(C)C)cc1NC(=O)CCC(=O)O,4,-1,-5,3,nt,nt,
CC(C)(C)OC(=O)NCCc1onc(-c2cccc([N+](=O)[O-])c2)c1C(=O)O,-2,5,3,4,nt,nt,
COC(=O)/C(=C\c1ccc2c(c1)c1ccccc1n2C)NC(=O)c1ccccc1,5,9,6,-9,nt,nt,
COc1ccccc1NC(=O)NNC(=O)c1cc2ccccc2cc1O,-4,42*,0,12,34,11*,
O=S(c1cc(Cl)cc(Cl)c1O)c1cc(Cl)cc(Cl)c1O,9,40*,-23,-9,44*,11*,dCAG dye DR=9.4*
O=C(CSc1ccccc1)NC1CCCCN(Cc2cccc(Cl)c2)C1=O (stereo not drawn),nt,3,nt,nt,nt,nt,
SMILES,NadD inh,rCAG binder-1,ARFGAP1 inhibitor,ASAP1 GAP inh,rCAG binder conf,dCAG dye counter,others
O=C1S/C(=C/c2ccccc2)C(=O)N1CC(O)Cn1c2ccccc2c2ccccc21 (stereo not drawn),16,8,-6,8,nt,nt,
c1coc(-c2nnc3sc(Cc4cccs4)nn23)c1,2,36*,2,4,9,5.2*,
COc1ccc(/C(=N\Nc2ccccc2C(=O)O)c2ccccc2)cc1,0,50*,-4,17,43*,12*,
CCOc1ccc(S(=O)(=O)Nc2cc(SCC(=O)O)c(O)c3ccccc23)cc1,9,36*,0,-6,60*,24*,
COc1ccc(-c2nn(-c3ccccc3)cc2/C=C/C(=O)O)cc1[N+](=O)[O-],-5,56*,16,1,48*,12*,
CCN1CCCCC(NC(=O)Cc2ccccc2)C1=O (stereo not drawn),nt,-1,nt,nt,nt,nt,
Cc1ccc(-c2csc3nc(SCC(=O)Nc4ccc(Cl)c(C(=O)O)c4)[nH]c(=O)c23)cc1,17,81*,10,-7,55*,20*,
O=S(=O)(c1cccs1)N1CCCc2nc(-c3ccccc3)ccc21,nt,3,7,5,nt,nt,
Cc1nc(S/C(=C\c2ccc(-c3ccc(C(=O)O)c(Cl)c3)o2)C(=O)O)n[nH]1,-5,36*,-15,-8,50*,16*,
Cc1ccccc1-n1c(SCC(=O)O)nc2sc3c(c2c1=O)CCCC3,-9,10,4,6,nt,nt,
Cc1ccc([C@@H]2CC=C(C(=O)O)[C@H](c3ccc(Br)cc3)N2S(=O)(=O)c2ccc(C)cc2)cc1,10,82*,-11,-5,84*,50*,
CCn1c(SCC(=O)Nc2ccc3c(c2)c2ccccc2n3CC)nnc1-c1ccco1,63*,35*,-9,-12,31,13*,
